Assay outcomes deposited in PubChem BioAssay by The Scripps Research Institute Molecular Screening Center.
CHO parental Ca = counter-screen for OX1R antagonists: effect in parental CHO cells; actives 0.63% (n = 330,000); parental CHO-K1, ATP-induced calcium, Fluo-8 fluorescence; AID 463079; inhibition, % at 5.6 µM;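 active = inhibition above that plate's mean sample inhibition plus 3 SD, cut at about 26% in these data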
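test system = CHO parental line | reagent = ATP stimulus | measured by = intracellular calcium via Fluo-8 no-wash fluorescent dye | control set = ATP and no-ATP DMSO wells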
TAAR1 antag = antagonists of human TAAR1; actives 1.5% (n = 360,000); Q96RJ0; CHO RD-HGA16 TAAR1, Fluo-8 calcium fluorescence, antagonist; AID 624466; inhibition, % at 3 µM;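 active = inhibition above a per-plate cutoff, the mean inhibition of test compounds on that plate plus 3 SD, cut at about 49% in these data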
Target sequence (Q96RJ0 whole entry, looked up): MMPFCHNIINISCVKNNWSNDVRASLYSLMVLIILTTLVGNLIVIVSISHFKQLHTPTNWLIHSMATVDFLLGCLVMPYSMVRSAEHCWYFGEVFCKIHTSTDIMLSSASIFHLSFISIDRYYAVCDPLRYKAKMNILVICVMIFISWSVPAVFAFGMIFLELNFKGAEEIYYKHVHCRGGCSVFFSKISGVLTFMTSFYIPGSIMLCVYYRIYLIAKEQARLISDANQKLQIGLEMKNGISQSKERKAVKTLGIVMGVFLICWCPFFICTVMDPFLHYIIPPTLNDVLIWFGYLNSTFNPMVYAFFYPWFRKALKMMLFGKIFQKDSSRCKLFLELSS
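Material: RD-HGA16 CHO cells with stable hTAAR1 and Gα16; Dosing: single nominal final test compound concentration of 3 µM; Schedule: seeding 17-24 h prior, 75-min 37 °C, 30-min RT dye loading; Detection: kinetic Fluo-8 calcium fluorescence measurement; Measure: % inhibition from peak post-agonist over basal fluorescence ratio; Benchmarks: vehicle and agonist controls.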
TAAR1 agonist = agonists of human TAAR1 | CHO RD-HGA16 TAAR1, Fluo-8 calcium fluorescence; vehicle wells 0%, saturating PEA agonist 100% | Q96RJ0 | actives 0.99% (n = 360,000) | AID 624467 | activation, % at 3 µM;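 active = activation above the mean activation of all test compounds in the run plus 3 SD, cut at about 38% in these data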
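Signal – calcium-sensitive Fluo-8 signal, excitation 470-495, emission 515-575 nm · System – RD-HGA16 (CHO) cells co-expressing Gα16 and hTAAR1 · Incubation – 17-24 h seeding, 75 min 37 °C dye, 30 min RT · Compound dosing – 3 µM single concentration · Repeats – no replicates (n 1)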
OX1R antag-1 = blocks the human orexin 1 receptor; O43613; actives 0.43% (n = 330,000); AID 434989; CHO/OX1R cells, Fluo-8 calcium fluorescence, orexin A; inhibition, % at 5 µM;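 active = inhibition above its plate's threshold, mean inhibition of all tested compounds on the plate plus 3 SD, cut at about 37% in these data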
Target sequence (O43613 whole entry, looked up): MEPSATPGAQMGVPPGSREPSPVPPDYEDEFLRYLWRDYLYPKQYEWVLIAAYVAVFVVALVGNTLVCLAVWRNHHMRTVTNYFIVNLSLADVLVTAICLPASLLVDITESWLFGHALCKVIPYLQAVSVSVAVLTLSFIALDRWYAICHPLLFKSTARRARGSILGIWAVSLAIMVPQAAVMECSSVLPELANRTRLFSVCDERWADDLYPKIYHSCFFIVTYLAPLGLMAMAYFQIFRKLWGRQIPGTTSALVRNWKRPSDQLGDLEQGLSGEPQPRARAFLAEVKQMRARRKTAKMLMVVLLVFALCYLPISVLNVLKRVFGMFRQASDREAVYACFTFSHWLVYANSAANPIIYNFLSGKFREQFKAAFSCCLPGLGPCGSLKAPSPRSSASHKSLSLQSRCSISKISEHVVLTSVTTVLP
OX1R antag-2 = antagonists of human orexin 1 receptor (OX1R); AID 485270; actives 1.8% (n = 330,000); O43613; OX1R-expressing cells, FRET antagonist read-out; inhibition, % at 6.6 µM; in the data active = inhibition mostly above about 38%, no sharp cut-off; inactive = mostly below about 40%
OX1R HTRF confirm = OX1R (human) antagonism, HTRF confirmed; actives 49% (n = 1,800); AID 492964; OX1R-expressing cells, HTRF antagonist assay; shares compounds with OX1R antag-2; inhibition, % at 6.6 µM; in the data active = inhibition above about 55%;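 note: CHO cells expressing OX1R stimulated with orexin A at about EC80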
CHO-K1 HTRF cnt = counter-screen: parental CHO-K1 HTRF response; shares compounds with OX1R antag-2; parental CHO-K1 cells, HTRF counterscreen; inhibition, % at 6.6 µM; actives 48% (n = 1,800); in the data active = inhibition above about 17%
nonsel antag count = nonselective antagonist in TAAR1 antagonist counter-screen; counterscreen cell line, calcium fluorescence, antagonist mode; inhibition, % at 3 µM; actives 77% (n = 2,400); shares compounds with TAAR1 antag; in the data active = inhibition above about 22%;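 note: CHO-Ga16 host cells stimulated with ATP at an EC80 level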
TAAR1 ant conf = confirmation of human TAAR1 antagonists | shares compounds with TAAR1 antag | TAAR1-expressing cells, fluorescence antagonist read-out | inhibition, % at 3 µM | actives 40% (n = 2,400) | AID 651785; in the data active = inhibition above about 49%;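 note: CHO-Ga16 host cells challenged with agonist PEA near its EC80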
Ga16 ag counter = counter-screen for TAAR1 antagonists: nonselective Ga16 agonists; shares compounds with TAAR1 antag; Ga16-expressing cells, calcium fluorescence, agonist counterscreen; activation, % at 3 µM; actives 18% (n = 2,400); in the data active = activation above about 12%
TAAR1 ag counter = TAAR1 agonism, antagonist counter-screen. hTAAR1 cell line, fluorescence activation, agonist mode. AID 651955. actives 2% (n = 2,400). shares compounds with TAAR1 antag. activation, % at 3 µM; in the data active = activation above about 37%;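 note: CHO cells stably expressing TAAR1 with calcium dye readout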
Each line names hits and unclear results; the compound was inactive in the other large screens (follow-up assays come after a bar, where shown). Rows were chosen to be rich in hits. Some 4% of all compounds tested hit in one or more screens of this group.

CCC(C)[C@@H](N)C(=O)N/N=C/c1ccc2ncccc2c1 (stereo not given in full)	none
COc1ccc(-c2cc(C(=O)N3CCN(c4ncccn4)CC3)c3ccccc3n2)cc1	TAAR1 antag 52.2 | nonsel antag count 29.5 | TAAR1 ant conf inactive | Ga16 ag counter inactive | TAAR1 ag counter inactive
CCOC(=O)/C(C#N)=C\N(C)C	none
CCOC(=O)C(Cc1ccccc1)c1ccnc2nc(N)nn12 (stereo not given)	none
COc1ccc(C(=O)Oc2cccc(Nc3ncnc4ccccc34)c2)cc1OC	TAAR1 antag 68.9, OX1R antag-2 83.8 | OX1R HTRF confirm inactive | CHO-K1 HTRF cnt inactive | nonsel antag count 43.4 | TAAR1 ant conf 53.6 | Ga16 ag counter 11.6 | TAAR1 ag counter inactive
CC(C)C(=O)NC(=S)Nc1ccc(S(=O)(=O)N(C)Cc2ccccc2)cc1	TAAR1 antag 69.2 | nonsel antag count 33.7 | TAAR1 ant conf 50.1 | Ga16 ag counter inactive | TAAR1 ag counter inactive
O=C(CNC(=O)c1[nH]cnc1C(=O)NC(c1ccccc1)c1ccccc1)OCc1ccccc1	TAAR1 antag 67.8 | nonsel antag count 25.8 | TAAR1 ant conf inactive | Ga16 ag counter inactive | TAAR1 ag counter inactive
C[C@@H]1C=CCCO[C@]12C(=O)N(CC1CC1)c1cccc(Br)c12	none (no result: CHO parental Ca, OX1R antag-1, OX1R antag-2)
Cc1cccc(CNC(=O)C(C)n2nc(C)c3c(C)n(-c4ccccc4)nc3c2=O)c1 (stereo not given)	none
O=C(CCCC(=O)NN=Cc1ccccc1Cl)NN=Cc1ccccc1Cl	TAAR1 antag 50.9 (no result: CHO parental Ca, OX1R antag-1, OX1R antag-2) | nonsel antag count inactive | TAAR1 ant conf inactive | Ga16 ag counter inactive | TAAR1 ag counter inactive
COc1ccc(S(=O)(=O)NCCCn2ccnc2)cc1Cl	none
CC(C)(C)OC(=O)CNC(=O)c1nc[nH]c1C(=O)NCc1ccc(CNC(=O)OC(C)(C)C)cc1	TAAR1 antag 70.5 | nonsel antag count 40.5 | TAAR1 ant conf 53.8 | Ga16 ag counter 15.6 | TAAR1 ag counter inactive
O=C(/C=C/c1cccc(Cl)c1)Nc1ncccn1	none
COc1ccc(N2CCN(C(=O)c3cc4c(C)nc5ccccc5c4o3)CC2)cc1	TAAR1 antag 62.4 | nonsel antag count 36.5 | TAAR1 ant conf 51.4 | Ga16 ag counter 11.8 | TAAR1 ag counter inactive
Cc1cccc(N2CC(C(=O)NCCC3=CCCCC3)CC2=O)c1C (stereo not given)	none
C[C@H](CO)N1C[C@H](C)[C@@H](CN(C)C(=O)Nc2ccc3c(c2)OCO3)Oc2c(NC(=O)Nc3ccccc3)cccc2C1=O	TAAR1 antag 58.5 | nonsel antag count 25.6 | TAAR1 ant conf inactive | Ga16 ag counter inactive | TAAR1 ag counter inactive
CC(=O)c1c(C)[nH]c(C(=O)OCC(=O)Nc2ccc(Cl)c(S(=O)(=O)N(C)C)c2)c1C	TAAR1 antag 67.8 | nonsel antag count 27.7 | TAAR1 ant conf inactive | Ga16 ag counter 12.1 | TAAR1 ag counter inactive
COC(=O)c1cc2ccccn2c2c(C(=O)OC)c(C(=O)OC)cc1-2	TAAR1 antag 62.0, OX1R antag-2 94.3 | OX1R HTRF confirm inactive | CHO-K1 HTRF cnt 24.9 | nonsel antag count 27.6 | TAAR1 ant conf 49.0 | Ga16 ag counter inactive | TAAR1 ag counter inactive
CC(=O)c1ccc(NC(=O)c2ccc(S(=O)(=O)c3ccccc3)cc2)cc1	TAAR1 antag 69.4 | nonsel antag count 38.7 | TAAR1 ant conf 61.1 | Ga16 ag counter 12.4 | TAAR1 ag counter inactive
C[C@H](O)[C@@H]1CN2CCc3ccc(-c4ccc5c(c4)OCO5)cc3[C@@H]2C[C@@H]1N(C)Cc1cc(Cl)cc(Cl)c1	none (no result: CHO parental Ca, OX1R antag-1, OX1R antag-2)
CCOC(=O)Cn1c(=O)oc2cc(S(=O)(=O)N(C)Cc3ccccc3)ccc21	TAAR1 antag 64.7 | nonsel antag count inactive | TAAR1 ant conf inactive | Ga16 ag counter inactive | TAAR1 ag counter inactive
C/C=C(\C)C(=O)NCCN1C2=NC[C@H](C)N2C[C@@H]1Cc1ccc(OC)cc1	none
COc1ccc(O)c(/C=N/Nc2nc(Nc3ccccc3)nc(-n3nc(C)cc3C)n2)c1	TAAR1 antag 58.8 | nonsel antag count 37.3 | TAAR1 ant conf inactive | Ga16 ag counter inactive | TAAR1 ag counter inactive
CCCCCCCCCCCCCCC[C@@H](O)[C@@H](N)CO	none (no result: CHO parental Ca, OX1R antag-1, OX1R antag-2)
CCCCS(=O)(=O)N1C2=NC(C(=O)OCC)=C(C(=O)OCC)C3N(Cc4ccc(Br)cc4)c4ccccc4[C@]23C[C@H]1C(=O)OC (stereo not given in full)	none (no result: CHO parental Ca, OX1R antag-1, OX1R antag-2)
Cc1cc(C)c(S(=O)(=O)N2CCN(C(=O)c3ccccc3OCc3c(C)noc3C)CC2)c(C)c1	none (no result: CHO parental Ca, OX1R antag-1, OX1R antag-2)
CN(Cc1cnn(Cc2ccccc2)c1)C(=O)c1cccc(S(=O)(=O)N2CCOCC2)c1	none
Cc1sc2ncnc(NCCCO)c2c1C	none
CC(C)(C)OC(=O)NCCCCCNC(=O)c1nc[nH]c1C(=O)N1CCc2ccccc2C1	TAAR1 antag 76.2 | nonsel antag count 33.9 | TAAR1 ant conf 51.8 | Ga16 ag counter inactive | TAAR1 ag counter inactive
CCNC(=O)c1ccccc1NC(=O)c1cccc(S(=O)(=O)N2CCC(C)CC2)c1	TAAR1 antag 59 | nonsel antag count 33 | TAAR1 ant conf inactive | Ga16 ag counter inactive | TAAR1 ag counter inactive
C/C(=N\OCc1nc2ccccc2c(=O)n1/N=C/c1cc([N+](=O)[O-])ccc1O)c1ccccc1	TAAR1 antag 64 | nonsel antag count 31 | TAAR1 ant conf inactive | Ga16 ag counter inactive | TAAR1 ag counter inactive
CCN(CC)S(=O)(=O)c1cc(NC(=O)c2ccccc2OCc2c(C)noc2C)ccc1C	TAAR1 antag 63.6 (no result: CHO parental Ca, OX1R antag-1, OX1R antag-2) | nonsel antag count 24.3 | TAAR1 ant conf inactive | Ga16 ag counter inactive | TAAR1 ag counter inactive
CCO[C@@H]1OC(C(=O)NCc2ccccc2)=C[C@H](c2coc3ccccc3c2=O)[C@H]1CCCO	TAAR1 antag 50 | nonsel antag count inactive | TAAR1 ant conf inactive | Ga16 ag counter inactive | TAAR1 ag counter inactive
